Laboratory results as given in ChEMBL document CHEMBL3098067, “Novel di-tertiary-butyl phenylhydrazones as dual cyclooxygenase-2/5-lipoxygenase inhibitors: synthesis, COX/LOX inhibition, molecular modeling, and insights into their cytotoxicities” (Bioorg Med Chem Lett, 2014).
pIC50: −log10 of the molar value. The source made the active and inactive calls. The rule behind the calls is not given here.

Columns and labels:
HCA-7 [1] = assay: Cytotoxicity against human HCA-7 cells expressing COX-2, 5-LOX, CD44v6 assessed as growth inhibition after 24 hrs by MTT assay; type: functional, cell-based
Summary of the method: (§1)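 HCA7 and HIEC6 cells were exposed to a range of test concentrations for 24 h. Cytotoxicity was read by MTT assay and expressed as percent growth inhibition, with untreated cells set to 0% inhibition.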

HCA-7 [2] = assay: Inhibition of hyaluronan-induced CD44v6 in human HCA-7 cells transfected with Has2cDNA assessed as downregulation of 5-LOX protein expression at 50 uM after 24 hrs by Western blotting analysis; type: cell-based
Summary of the method: (§2)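 HCA7 cells were transiently transfected with Has2 cDNA, grown 72 h, then treated for 24 h. Western blots were probed for CD44v6, COX-1, COX-2 and 5-LOX, with longer exposures used to show COX-2 and 5-LOX. The same blot was reprobed for β-tubulin as a loading control.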

HCA-7 [3] = assay: Inhibition of hyaluronan-induced CD44v6 in human HCA-7 cells transfected with Has2cDNA assessed as downregulation of COX-2 protein expression at 50 uM after 24 hrs by Western blotting analysis; type: cell-based; summary of the method: as §2
HCA-7 [4] = assay: Inhibition of hyaluronan-induced CD44v6 in human HCA-7 cells transfected with Has2cDNA assessed as downregulation of COX-1 protein expression at 50 uM after 24 hrs by Western blotting analysis; type: cell-based; summary of the method: as §2
[5] = Cytotoxicity against COX-2 positive mouse APC10.1 cells transfected with CD44v6shRNA overexpressing HAS-2 assessed as growth inhibition after 48 hrs by MTT assay; type: functional, cell-based
[6] = Cytotoxicity against COX-2 positive human HCA-7 cells transfected with CD44v6shRNA assessed as growth inhibition after 48 hrs by MTT assay; type: functional, cell-based; conditions: HCA-7, 48 h
HT-29 [7] = assay: Cytotoxicity against COX-2 positive human HT-29 cells transfected with CD44v6shRNA assessed as growth inhibition after 48 hrs by MTT assay; type: functional, cell-based; conditions: HT-29, 48 h
SW480 = assay: Cytotoxicity against COX-2 negative human SW480 cells assessed as growth inhibition by CellTiter-96 AQueous assay; type: functional, cell-based
[8] = Cytotoxicity against COX-2 positive human HCA-7 cells assessed as growth inhibition by CellTiter-96 AQueous assay; type: functional, cell-based
[9] = Cytotoxicity against COX-2 positive mouse APC10.1 cells overexpressing HAS-2 assessed as growth inhibition by CellTiter-96 AQueous assay; type: functional, cell-based
HT-29 [10] = assay: Cytotoxicity against COX-2 positive human HT-29 cells assessed as growth inhibition by CellTiter-96 AQueous assay; type: functional, cell-based
[11] = molecular target: T1, Prostaglandin G/H synthase 1 (Ovis aries, UniProt P05979); assay: Inhibition of ram seminal vesicle COX-1 assessed as conversion of arachidonic acid to PGH2
T1 sequence (P05979 whole entry): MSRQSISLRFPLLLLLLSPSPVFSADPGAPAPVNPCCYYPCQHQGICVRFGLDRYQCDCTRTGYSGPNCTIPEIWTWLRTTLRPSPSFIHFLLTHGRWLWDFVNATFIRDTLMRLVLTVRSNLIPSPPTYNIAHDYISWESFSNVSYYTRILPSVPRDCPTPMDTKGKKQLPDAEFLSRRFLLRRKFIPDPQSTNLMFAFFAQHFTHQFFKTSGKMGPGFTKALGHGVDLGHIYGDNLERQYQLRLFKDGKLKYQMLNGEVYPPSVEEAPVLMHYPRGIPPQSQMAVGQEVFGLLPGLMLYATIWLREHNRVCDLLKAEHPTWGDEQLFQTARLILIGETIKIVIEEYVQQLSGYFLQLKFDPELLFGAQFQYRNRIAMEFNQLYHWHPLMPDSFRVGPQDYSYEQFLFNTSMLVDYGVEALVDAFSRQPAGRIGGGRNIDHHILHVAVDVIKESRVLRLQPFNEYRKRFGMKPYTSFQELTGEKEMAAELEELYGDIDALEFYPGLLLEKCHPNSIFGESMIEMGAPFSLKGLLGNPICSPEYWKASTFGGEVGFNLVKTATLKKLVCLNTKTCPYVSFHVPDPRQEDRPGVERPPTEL
Summary of the method: (§3)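 Assays used enzyme immobilized in ELISA plates, with activity read by ELISA. IC50 values are given in µM.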

[12] = Ratio of IC50 for COX-2 positive mouse APC10.1 cells overexpressing HAS-2 to IC50 for COX-2 positive mouse APC10.1 cells transfected with CD44v6shRNA overexpressing HAS-2; type: functional
[13] = Ratio of IC50 for COX-2 positive human HCA-7 cells to IC50 for COX-2 positive human HCA-7 cells transfected with CD44v6shRNA; type: functional
HT-29 [14] = assay: Ratio of IC50 for COX-2 positive human HT-29 cells to IC50 for COX-2 positive human HT-29 cells transfected with CD44v6shRNA; type: functional
HCA-7 [15] = assay: Inhibition of hyaluronan-induced CD44v6 in human HCA-7 cells transfected with Has2cDNA assessed as downregulation of 5-LOX protein expression at 5 uM after 24 hrs by Western blotting analysis; type: cell-based; summary of the method: as §2
HCA-7 [16] = assay: Inhibition of hyaluronan-induced CD44v6 in human HCA-7 cells transfected with Has2cDNA assessed as downregulation of COX-2 protein expression at 5 uM after 24 hrs by Western blotting analysis; type: cell-based; summary of the method: as §2
HCA-7 [17] = assay: Inhibition of hyaluronan-induced CD44v6 in human HCA-7 cells transfected with Has2cDNA assessed as downregulation of COX-1 protein expression at 5 uM after 24 hrs by Western blotting analysis; type: cell-based; summary of the method: as §2
HT-29 [18] = assay: Downregulation of hyaluronan-induced CD44v6 m-RNA expression in human HT-29 cells transfected with Has2cDNA and CD44v6shRNA at 5 uM after 24 hrs by qRT-PCR analysis; type: functional, cell-based
Summary of the method: (§4)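 HT29 cells were transiently transfected with Has2 cDNA alone, or with Has2 cDNA followed by CD44v6 shRNA. They were grown 72 h, then treated for 24 h. CD44v6 mRNA was quantified by qRT-PCR in three independent experiments, each with triplicate samples.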

HT-29 [19] = assay: Downregulation of hyaluronan-induced CD44v6 m-RNA expression in human HT-29 cells transfected with Has2cDNA at 5 uM after 24 hrs by qRT-PCR analysis; type: functional, cell-based; summary of the method: as §4
[20] = Downregulation of hyaluronan-induced CD44v6 protein expression in human HCA-7 cells transfected with Has2cDNA at 5 uM after 24 hrs by Western blotting analysis; type: functional, cell-based; summary of the method: as §2
[21] = Cytotoxicity against COX-2, LOX, CD44v6-deficient HIEC6 cells assessed as growth inhibition after 24 hrs by MTT assay; type: cell-based; conditions: human, hiec6, 24 h; summary of the method: as §1
[22] = molecular target: T2, Polyunsaturated fatty acid 5-lipoxygenase (Homo sapiens, UniProt P09917); assay: Inhibition of 5-LOX (unknown origin) by ELISA; summary of the method: as §3
T2 sequence (P09917 whole entry): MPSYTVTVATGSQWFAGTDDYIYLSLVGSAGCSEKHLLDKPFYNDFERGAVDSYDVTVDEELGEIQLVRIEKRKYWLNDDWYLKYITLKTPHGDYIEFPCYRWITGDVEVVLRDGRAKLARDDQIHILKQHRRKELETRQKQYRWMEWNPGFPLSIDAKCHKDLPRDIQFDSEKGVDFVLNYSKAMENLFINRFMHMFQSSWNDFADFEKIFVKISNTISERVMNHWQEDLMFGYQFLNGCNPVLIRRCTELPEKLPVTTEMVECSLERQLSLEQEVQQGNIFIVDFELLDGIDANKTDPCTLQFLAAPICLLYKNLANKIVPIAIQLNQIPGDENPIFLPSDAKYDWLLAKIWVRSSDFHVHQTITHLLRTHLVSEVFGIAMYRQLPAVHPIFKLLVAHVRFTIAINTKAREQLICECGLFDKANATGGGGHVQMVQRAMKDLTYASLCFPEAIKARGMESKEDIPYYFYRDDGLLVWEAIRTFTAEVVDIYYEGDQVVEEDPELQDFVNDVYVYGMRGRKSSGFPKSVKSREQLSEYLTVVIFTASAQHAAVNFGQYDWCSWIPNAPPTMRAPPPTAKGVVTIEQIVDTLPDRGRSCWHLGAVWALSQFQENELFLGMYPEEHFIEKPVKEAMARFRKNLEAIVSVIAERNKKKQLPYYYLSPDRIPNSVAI

[23] = molecular target: T3, Prostaglandin G/H synthase 2 (Homo sapiens, UniProt P35354); assay: Inhibition of COX-2 (unknown origin) by ELISA
T3 sequence (P35354 whole entry): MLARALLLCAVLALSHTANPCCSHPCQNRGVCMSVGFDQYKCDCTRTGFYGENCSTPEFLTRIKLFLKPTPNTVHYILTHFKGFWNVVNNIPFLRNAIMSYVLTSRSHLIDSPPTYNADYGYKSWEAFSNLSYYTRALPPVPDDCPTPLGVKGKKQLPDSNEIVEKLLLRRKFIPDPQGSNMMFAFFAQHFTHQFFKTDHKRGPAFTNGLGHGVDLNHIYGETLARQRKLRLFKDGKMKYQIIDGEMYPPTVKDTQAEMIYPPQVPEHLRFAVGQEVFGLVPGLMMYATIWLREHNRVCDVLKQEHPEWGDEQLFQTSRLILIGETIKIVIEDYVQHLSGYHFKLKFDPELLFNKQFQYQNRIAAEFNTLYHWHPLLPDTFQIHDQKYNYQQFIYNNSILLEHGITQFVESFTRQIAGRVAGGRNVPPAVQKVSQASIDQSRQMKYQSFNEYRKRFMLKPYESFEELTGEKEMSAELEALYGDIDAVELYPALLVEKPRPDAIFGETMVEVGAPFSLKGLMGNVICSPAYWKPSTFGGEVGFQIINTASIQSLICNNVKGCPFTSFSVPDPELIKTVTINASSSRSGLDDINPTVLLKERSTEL

pIC50 [11]	pIC50 [22]	pIC50 [23]	Compound	growth inhibition (GI) (HCA-7 [1])	pIC50 [5]	pIC50 [6]	pIC50 (HT-29 [7])	pIC50 (SW480)	pIC50 [8]	pIC50 [9]	pIC50 (HT-29 [10])	Ratio IC50 [12]	Ratio IC50 [13]	Ratio IC50 (HT-29 [14])	Activity (HCA-7 [15])	Activity (HCA-7 [16])	Activity (HCA-7 [17])	Activity [20]	also measured
6.10	–	–	CC1(C)Cc2c(-c3ccccc3)c(-c3ccc(Cl)cc3)c(CC(=O)O)n2C1 [LICOFELONE]	–	4.64	4.73	4.68	4.17	4.22	4.15	4.17	–	–	–	–	–	–	–	Activity (HCA-7 [2]): Active; Activity (HCA-7 [3]): Active; Activity (HCA-7 [4]): Active
4.35	5.10	5.29	CC(C)(C)c1cc(/C=N/NC(=O)c2ccccc2O)c(O)c(C(C)(C)C)c1	Active	6.82	7.11	7.05	4.81	5.80	5.25	5.74	37.3	21	20	Active	Active	Active	Active	Activity (HT-29 [18]): Active; Activity (HT-29 [19]): Active; Activity [21]: Non-toxic
< 3.52	5.20	5.15	CC(C)(C)c1cc(/C=N/NC(=O)c2ccncc2)c(O)c(C(C)(C)C)c1	–	5.52	6.12	6.15	4.47	5.19	4.74	5.24	6.1	8.4	8	Active	Active	Active	Active	–
4.59	5.23	5.19	CC(C)(C)c1cc(/C=N/NC(=O)c2ccccc2)c(O)c(C(C)(C)C)c1	–	5.74	6.25	6.07	4.45	5.37	4.92	5.24	6.1	7.7	6.7	Active	Active	Active	Active	–

The remaining lines, values behind:

Compound	pIC50 [11]	pIC50 [22]	pIC50 [23]	growth inhibition (GI) (HCA-7 [1])	pIC50 [5]	pIC50 [6]	pIC50 (HT-29 [7])	pIC50 (SW480)	pIC50 [8]	pIC50 [9]	pIC50 (HT-29 [10])	Ratio IC50 [12]	Ratio IC50 [13]	Ratio IC50 (HT-29 [14])	Activity (HCA-7 [15])	Activity (HCA-7 [16])	Activity (HCA-7 [17])	Activity [20]	also measured
NNC(=O)c1ccccc1O	–	–	–	Active	–	–	–	–	–	–	–	–	–	–	–	–	–	–	–
CC(C)(C)c1cc(/C=N/NC(=O)c2cccnc2)c(O)c(C(C)(C)C)c1	< 3.52	5.26	5.06	–	5.72	6.59	6.46	4.43	5.46	4.86	5.37	7.2	14	12	Active	Active	Active	Active	–
Cc1ccc(-c2cc(C(F)(F)F)nn2-c2ccc(S(N)(=O)=O)cc2)cc1 [CELECOXIB]	–	–	–	–	5.89	6.12	6.15	5.16	5.31	4.87	5.24	–	–	–	Active	Active	Active	–	–
CC(C)(C)c1cc(C=O)c(O)c(C(C)(C)C)c1	–	–	–	Active	–	–	–	–	–	–	–	–	–	–	–	–	–	–	–
